# According to ChEMBL document CHEMBL4251619, “A new family of densely functionalized fused-benzoquinones as potent human protein kinase CK2 inhibitors” (Eur J Med Chem, 2018):
# Calls of active or inactive are those of the source. The rule behind the calls is not given here.
# Assays:
# MCF7 [1] = assay: Cytotoxicity against human MCF7 cells assessed as inhibition of cell viability at 10 uM after 48 hrs by MTT assay; format: functional, cell-based
# Outline: (§1)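 MCF-7 cells grown in RPMI 1640 with GlutaMax and 10% FCS. Seeded at 1 x 10^5 cells/well and left overnight, then given fresh medium with inhibitor at 10 or 100 µM; 1% DMSO as control. After 48 h at 37 °C, 5% CO₂, MTT was added (0.5 mg/mL final) for 2 h. Formazan dissolved in DMSO and read at 570 nm against 630 nm reference. Triplicates, three independent experiments, mean ± SD.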
# [2] = target: T1, Casein kinase II alpha/beta (Homo sapiens, UniProt P68400); assay: Inhibition of human CK2-alpha/beta expressed in Escherichia coli BL21(DE3) using RRRDDDSDDD peptide as substrate after 15 mins by capillary electrophoresis method
# MCF7 [3] = assay: Cytotoxicity against human MCF7 cells assessed as inhibition of cell viability at 100 uM after 48 hrs by MTT assay relative to control; format: functional; conditions: MCF7, 48 h; outline: as §1
# [4] = target: T1, Casein kinase II alpha/beta; assay: ATP-competitive inhibition of human CK2-alpha/beta expressed in Escherichia coli BL21(DE3) using RRRDDDSDDD peptide as substrate after 15 mins in presence of varying levels of ATP by capillary electrophoresis method
# Casein kinase 2 = Casein kinase 2 (Homo sapiens, UniProt P67870+P68400+P19784+Q8NEV1); assay: Inhibition of CK2 (unknown origin); format: protein assay
Compound,IC50 [2] [nM],Ki [4] [nM],IC50 (Casein kinase 2) [nM],inhibition (MCF7 [1]),inhibition at 100 µM (MCF7 [3]) [%]
CCCCCCCCCCCC1=C(O)C(=O)C2=C(OC(N)=C(C#N)C2CCCCCC)C1=O (stereo unspecified),3710,,,,
CCCCCCCCCCCC1=C(O)C(=O)C2=C(OC(N)=C(C#N)C2c2ccncc2)C1=O (stereo unspecified),1440,,,,
CCCCCCCCC1=C(O)C(=O)C2=C(OC(N)=C(C#N)C2c2ccc([N+](=O)[O-])cc2)C1=O (stereo unspecified),1990,,,,
CCCCCCCCCCCC1=C(O)C(=O)C2=C(OC(N)=C(C#N)C2c2cccnc2)C1=O (stereo unspecified),1380,,,,
CCCCCCCCCCCC1=C(O)C(=O)C2=C(OC(N)=C(C#N)C2c2ccc3c(c2)OCO3)C1=O (stereo unspecified),1940,,,,

# The remaining compounds from weak to strong by IC50 [2], led by results:
IC50 [2] [nM],Ki [4] [nM],IC50 (Casein kinase 2) [nM],Compound,inhibition (MCF7 [1]),inhibition at 100 µM (MCF7 [3]) [%]
1360,,,CCCCCCCCCCCC1=C(O)C(=O)C2=C(OC(N)=C(C#N)C2c2ccc(C(=O)O)cc2)C1=O (stereo unspecified),,
996,,,CCCCCCCCCCCC1=C(O)C(=O)C2=C(OC(N)=C(C#N)C2c2cccc(F)c2)C1=O (stereo unspecified),inactive,60
900,,< 1000,CCCCCCCCCCCC1=C(O)C(=O)C2=C(OC(N)=C(C#N)C2c2ccc(Cl)cc2)C1=O (stereo unspecified),inactive,
890,,,CCCCCCCCCCCC1=C(O)C(=O)C2=C(OC(N)=C(C#N)C2c2cccc([N+](=O)[O-])c2)C1=O (stereo unspecified),inactive,65
840,,,CCCCCCCCCCCC1=C(O)C(=O)C2=C(OC(N)=C(C#N)C2c2ccc(OC)cc2)C1=O (stereo unspecified),inactive,55
720,,,CCCCCCCCCCCC1=C(O)C(=O)C2=C(OC(N)=C(C#N)C2c2ccco2)C1=O (stereo unspecified),,
570,390,,CCCCCCCCCCCC1=C(O)C(=O)C2=C(OC(N)=C(C#N)C2c2ccccc2)C1=O (stereo unspecified),inactive,50
220,,,CCCCCCCCCCCC1=C(O)C(=O)C2=C(OC(N)=C(C#N)C2c2ccc([N+](=O)[O-])cc2)C1=O (stereo unspecified),inactive,90
